# Results: ChEMBL document CHEMBL3232847, “Discovery of 6-phenylpyrimido[4,5-b][1,4]oxazines as potent and selective acyl CoA:diacylglycerol acyltransferase 1 (DGAT1) inhibitors with in vivo efficacy in rodents” (J Med Chem, 2014)
# Calls of active or inactive are those of the source. The calls are words filed in the database; no cut-off is given here.
# How the values were obtained:
# [1] = Oral Bioavailability in CD1 mouse at 0.3 mg/kg; format: ADME, organism-based; details: in vivo
# [2] = Clearance in Sprague-Dawley rat at 0.7 mg/kg, iv; format: ADME, organism-based; design: dose 0.7 mg/kg, route intravenous; details: in vivo
# [3] = AUC in CD1 mouse at 0.3 mg/kg, po; format: ADME, organism-based; design: dose 0.3 mg/kg, route oral; details: plasma
# [4] = biological target: T1, Cytochrome P450 1A2 (Homo sapiens, UniProt P05177); assay: Inhibition of CYP1A2 (unknown origin) at 10 uM; format: ADME
# T1 sequence (P05177 whole entry): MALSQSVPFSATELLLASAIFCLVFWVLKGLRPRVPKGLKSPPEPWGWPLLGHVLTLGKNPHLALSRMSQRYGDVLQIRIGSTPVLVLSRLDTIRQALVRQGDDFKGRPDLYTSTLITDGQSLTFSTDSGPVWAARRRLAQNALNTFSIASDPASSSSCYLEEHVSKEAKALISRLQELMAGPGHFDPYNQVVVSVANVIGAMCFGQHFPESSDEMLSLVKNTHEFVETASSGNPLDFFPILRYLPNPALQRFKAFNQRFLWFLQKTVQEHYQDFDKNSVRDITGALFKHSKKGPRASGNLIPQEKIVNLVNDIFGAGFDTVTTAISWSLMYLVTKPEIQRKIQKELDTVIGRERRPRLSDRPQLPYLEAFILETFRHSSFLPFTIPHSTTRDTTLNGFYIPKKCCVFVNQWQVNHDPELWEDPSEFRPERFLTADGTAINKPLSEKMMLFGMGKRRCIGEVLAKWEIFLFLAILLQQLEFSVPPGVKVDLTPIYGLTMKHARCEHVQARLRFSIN
# [5] = biological target: Cytochrome P450 2D6 (Homo sapiens, UniProt P10635); assay: Inhibition of CYP2D6 (unknown origin) at 10 uM; format: ADME
# [6] = biological target: Cytochrome P450 2C9 (Homo sapiens, UniProt P11712); assay: Inhibition of CYP2C9 (unknown origin) at 10 uM; format: ADME
# [7] = biological target: Cytochrome P450 3A4 (Homo sapiens, UniProt P08684); assay: Inhibition of CYP3A4 (unknown origin) at 10 uM; format: ADME
# [8] = biological target: T2, Diacylglycerol O-acyltransferase 2 (Homo sapiens, UniProt Q96PD7); assay: Inhibition of human liver flag-tagged DGAT2 expressed in baculovirus infected insect cells after 2 hrs by SPA
# T2 sequence (Q96PD7 whole entry): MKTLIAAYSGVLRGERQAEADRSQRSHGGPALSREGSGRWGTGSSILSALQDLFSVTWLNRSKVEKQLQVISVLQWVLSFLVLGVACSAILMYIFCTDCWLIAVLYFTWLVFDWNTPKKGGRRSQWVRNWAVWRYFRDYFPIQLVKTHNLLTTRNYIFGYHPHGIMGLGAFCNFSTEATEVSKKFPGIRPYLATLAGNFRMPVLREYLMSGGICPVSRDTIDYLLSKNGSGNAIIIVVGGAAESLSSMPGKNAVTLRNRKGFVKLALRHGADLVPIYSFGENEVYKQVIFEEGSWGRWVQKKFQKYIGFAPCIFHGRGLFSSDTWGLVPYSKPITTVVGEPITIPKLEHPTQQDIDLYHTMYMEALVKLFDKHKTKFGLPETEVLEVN
# [9] = Inhibition of mouse liver microsomal GPAT by TLC technique in presence of glycerol-3-phosphate and [14C] palmitoyl CoA
# [10] = AUC in C57BL/6J mouse at 0.3 mg/kg, po; format: ADME, organism-based; design: dose 0.3 mg/kg, route oral; details: plasma
# [11] = Volume of distribution at steady state in Sprague-Dawley rat at 0.7 mg/kg, iv; format: ADME, organism-based; design: dose 0.7 mg/kg, route intravenous; details: in vivo, read-out: Vdss
# [12] = Oral bioavailability in Sprague-Dawley rat at 5 mg/kg; format: ADME, organism-based; details: in vivo
# [13] = AUC in beagle dog at 2 mg/kg, po; format: ADME, organism-based, Canis lupus familiaris; design: dose 2 mg/kg, route oral; details: plasma
# [14] = AUC in cynomolgus monkey at 5 mg/kg, po; format: ADME, organism-based, Macaca fascicularis; design: dose 5 mg/kg, route oral; details: plasma
# [15] = test system: Rattus norvegicus; assay: Toxicity in Sprague-Dawley rat assessed as change in clinical parameters at 10 mg/kg, po qd by 14-day multiple-dose toxicity study; format: organism-based; design: dose 10 mg/kg, route oral; details: in vivo
# Procedure, shortened: (§1)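 Sprague−Dawley rats were dosed po once daily for 14 days. Clinical and histopathological findings were assessed, and plasma AUC was recorded for each dose.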
# [16] = test system: Rattus norvegicus; assay: Toxicity in Sprague-Dawley rat assessed as sebaceous gland atrophy at 30 to 100 mg/kg, po qd by 14-day multiple-dose toxicity study; format: organism-based; design: dose 30-100 mg/kg, route oral; details: in vivo; procedure, shortened: as §1
# [17] = AUC in Sprague-Dawley rat at 10 mg/kg, po qd; format: ADME, organism-based; design: dose 10 mg/kg, route oral; details: plasma
# Procedure, shortened: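 Sprague-Dawley rats dosed orally once daily for 14 days in a multiple-dose toxicity study at 10, 30 or 100 mg/kg. Plasma exposure was reported as AUC, and clinical and histopathological findings were recorded.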
# [18] = test system: Cynomolgus monkey; assay: Toxicity in cynomolgus monkey assessed as elevation of prolongation of QTc interval at 10 to 30 mg/kg/day, po qd by 21-day multiple-dose toxicity study relative to control; format: organism-based, Macaca fascicularis; design: route oral; details: in vivo
# Procedure, shortened: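 Cynomolgus monkeys were dosed po once daily at 10 and 30 mg/kg for 21 days. ALT and AST levels, QTc intervals, and clinical and histopathological findings were assessed, and plasma AUC was recorded for each dose.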
# [19] = AUC in cynomolgus monkey at 30 mg/kg/day, po qd; format: ADME, organism-based, Macaca fascicularis; design: route oral; details: plasma
# Procedure, shortened: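 Cynomolgus monkeys dosed orally once daily at 10 or 30 mg/kg for 21 days in a multiple-dose toxicity study. Plasma AUC was reported, with ALT/AST levels, QTc intervals and clinical and histopathological findings monitored.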
# [20] = Clearance in CD1 mouse at 0.5 mg/kg, iv; format: ADME, organism-based; design: dose 0.5 mg/kg, route intravenous; details: in vivo
# [21] = Volume of distribution at steady state in CD1 mouse at 0.5 mg/kg, iv; format: ADME, organism-based; design: dose 0.5 mg/kg, route intravenous; details: in vivo, read-out: Vdss
# [22] = Half life in CD1 mouse at 0.5 mg/kg, iv; format: ADME, organism-based; design: dose 0.5 mg/kg, route intravenous; details: in vivo
# [23] = Volume of distribution at steady state in Sprague-Dawley rat at 1 mg/kg, iv; format: ADME, organism-based; design: dose 1 mg/kg, route intravenous; details: in vivo, read-out: Vdss
# [24] = Half life in Sprague-Dawley rat at 1 mg/kg, iv; format: ADME, organism-based; design: dose 1 mg/kg, route intravenous; details: in vivo
# [25] = AUC in Sprague-Dawley rat at 2 mg/kg, po; format: ADME, organism-based; design: dose 2 mg/kg, route oral; details: plasma
# [26] = Clearance in beagle dog at 0.5 mg/kg, iv; format: ADME, organism-based, Canis lupus familiaris; design: dose 0.5 mg/kg, route intravenous; details: in vivo
# [27] = Half life in rhesus monkey at 0.2 mg/kg, iv; format: ADME, organism-based, Macaca mulatta; design: dose 0.2 mg/kg, route intravenous; details: in vivo
# [28] = test system: Mus musculus; assay: Reduction in plasma triglyceride level in C57BL/6J mouse at 0.3 mg/kg, po treated 30 mins prior to olive oil administration measured 3 hrs post olive oil administration relative to vehicle-treated control; format: functional; design: scale not given: the % may be the effect or the level left
# Procedure, shortened: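 Animals received vehicle or compound by oral gavage, then olive oil (5 mL/kg) by oral gavage 30 min later. Plasma triglycerides were measured before dosing and 3 h after the oil. The read-out was the change in TG from pre-dose, compared with vehicle-treated animals.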
# [29] = AUC in Sprague-Dawley rat at 100 mg/kg, po; format: ADME, organism-based; design: dose 100 mg/kg, route oral; details: plasma
# [30] = Drug metabolism in Sprague-Dawley rat liver S9 fraction assessed as 2-hydroxy compound formation by MS/MS analysis; format: ADME, subcellular
# [31] = biological target: T3, Diacylglycerol O-acyltransferase 2 (Homo sapiens) (UniProt Q96PD7); assay: Inhibition of human liver flag-tagged DGAT2 expressed in baculovirus infected insect cells up to 10 uM after 2 hrs by SPA
# T3 sequence (whole entry): T2 sequence (Q96PD7 whole entry)
# [32] = species: Mus musculus; assay: Inhibition of mouse liver microsomal GPAT up to 10 uM by TLC technique in presence of glycerol-3-phosphate and [14C] palmitoyl CoA
# [33] = Oral Bioavailability in CD1 mouse at 2 mg/kg; format: ADME, organism-based; details: in vivo
# Sequence of Cytochrome P450 2C9 (P11712 whole entry): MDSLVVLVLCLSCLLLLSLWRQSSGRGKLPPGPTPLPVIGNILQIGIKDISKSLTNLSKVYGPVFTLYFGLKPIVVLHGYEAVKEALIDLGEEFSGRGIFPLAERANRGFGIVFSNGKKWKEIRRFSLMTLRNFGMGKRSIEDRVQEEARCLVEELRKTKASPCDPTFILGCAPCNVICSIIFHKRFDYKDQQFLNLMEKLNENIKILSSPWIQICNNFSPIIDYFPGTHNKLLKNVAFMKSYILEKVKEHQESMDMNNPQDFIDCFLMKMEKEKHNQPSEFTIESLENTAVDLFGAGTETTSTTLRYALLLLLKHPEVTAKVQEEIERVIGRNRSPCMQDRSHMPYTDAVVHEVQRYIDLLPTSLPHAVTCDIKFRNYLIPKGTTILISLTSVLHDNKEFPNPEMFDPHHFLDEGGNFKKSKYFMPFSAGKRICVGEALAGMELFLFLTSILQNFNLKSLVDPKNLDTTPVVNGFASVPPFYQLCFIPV
# Sequence of Cytochrome P450 3A4 (P08684 whole entry): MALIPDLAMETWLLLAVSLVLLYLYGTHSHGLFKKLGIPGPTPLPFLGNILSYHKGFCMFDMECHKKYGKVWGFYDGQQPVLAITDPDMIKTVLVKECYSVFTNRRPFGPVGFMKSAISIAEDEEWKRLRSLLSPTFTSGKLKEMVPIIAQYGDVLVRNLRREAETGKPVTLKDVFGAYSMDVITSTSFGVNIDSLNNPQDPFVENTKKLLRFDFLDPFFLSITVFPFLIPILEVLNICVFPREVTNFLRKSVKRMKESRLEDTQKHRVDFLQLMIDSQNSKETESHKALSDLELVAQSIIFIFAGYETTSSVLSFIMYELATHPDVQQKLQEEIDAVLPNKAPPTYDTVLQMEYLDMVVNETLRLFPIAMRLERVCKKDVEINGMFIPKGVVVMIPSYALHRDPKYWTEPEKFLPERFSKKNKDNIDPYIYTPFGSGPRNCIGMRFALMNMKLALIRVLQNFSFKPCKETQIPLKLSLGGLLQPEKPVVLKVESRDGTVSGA
# Sequence of Cytochrome P450 2D6 (P10635 whole entry): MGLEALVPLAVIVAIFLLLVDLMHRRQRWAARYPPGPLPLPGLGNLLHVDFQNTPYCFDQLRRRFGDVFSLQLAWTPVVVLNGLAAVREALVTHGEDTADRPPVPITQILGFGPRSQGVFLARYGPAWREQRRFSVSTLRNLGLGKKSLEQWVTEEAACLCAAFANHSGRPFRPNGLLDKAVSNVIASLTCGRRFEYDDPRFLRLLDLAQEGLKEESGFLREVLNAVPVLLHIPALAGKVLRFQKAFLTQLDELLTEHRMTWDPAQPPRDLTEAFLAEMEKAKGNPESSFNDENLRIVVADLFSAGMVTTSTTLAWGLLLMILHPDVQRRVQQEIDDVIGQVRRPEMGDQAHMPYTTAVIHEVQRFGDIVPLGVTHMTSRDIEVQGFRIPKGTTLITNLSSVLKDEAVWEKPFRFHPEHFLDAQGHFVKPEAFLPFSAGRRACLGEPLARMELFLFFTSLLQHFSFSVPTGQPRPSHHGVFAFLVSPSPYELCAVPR
smiles,measurement,setting,value
CC1(C)Oc2nc(C(F)(F)F)nc(N)c2N=C1c1ccc2c(c1)CC[C@]21CC[C@@H](CC(=O)O)CC1,bioavailability,[1],77%
same,clearance,[2],3.5 mL/min/kg
same,AUC,[3],341 ng·h/mL
same,inhibition (INH),[4],Not Active
same,inhibition (INH),[5],Not Active
same,inhibition (INH),[6],Not Active
same,inhibition (INH),[7],Not Active
same,IC50,[8],> 10 µM
same,IC50,[9],> 10 µM
same,AUC,[10],0.65 µM·h
same,Vd,[11],1.1 L/kg
same,bioavailability,[12],98%
same,AUC,[13],3180 ng·h/mL
same,AUC,[14],252000 ng·h/mL
same,Activity,[15],Non-toxic
same,Activity,[16],Toxic
same,AUC,[17],11 µM·h
same,Activity,[18],Non-toxic
same,AUC,[19],2560 µM·h
same,clearance,[20],7.5 mL/min/kg
same,Vd,[21],2.8 L/kg
same,half-life,[22],4.4 h
CC1(C)Oc2ncnc(N)c2N=C1c1ccc([C@H]2CC[C@H](CC(=O)O)CC2)cc1,Vd,[23],1.65 L/kg
same,half-life,[24],1.7 h
same,AUC,[25],1010 ng·h/mL
same,clearance,[26],11 mL/min/kg
same,half-life,[27],1.8 h
same,Activity,[28],93%
same,inhibition (INH),[4],Not Active
same,inhibition (INH),[5],Not Active
same,inhibition (INH),[6],Not Active
same,inhibition (INH),[7],Not Active
same,AUC,[29],3750 µM·h
same,Drug metabolism,[30],metabolite_detected
same,inhibition,[31],inactive
same,AUC,[10],2.6 µM·h
same,inhibition,[32],inactive
same,clearance,[20],1.83 mL/min/kg
same,Vd,[21],0.79 L/kg
same,half-life,[22],4.7 h
same,bioavailability,[33],40%
